Assay results from ChEMBL document CHEMBL3758088, “Synthesis and biological evaluation of enantiomerically pure glyceric acid derivatives as LpxC inhibitors” (Bioorg Med Chem, 2016).
Values after ≈ are worked out from the molar mass of the structure shown. One block for each compound: values may come before it.

Legend:
Escherichia coli [1] = experiment: Antibacterial activity against Escherichia coli BL21(DE3) incubated for 20 hrs by microdilution assay; format: functional
Procedure, shortened: (§1)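 Broth microdilution in LB medium with 5% DMSO. Overnight cultures (LB, 37 °C, 200 rpm) were diluted 1:100 in fresh LB. Compounds were added from a twofold DMSO dilution series (5.12 mM to 20 nM stock), giving 256 μM to 1 nM final. Plates were shaken 20 h at 37 °C, 200 rpm. MIC was the lowest concentration with no visible growth.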

Escherichia coli [2] = experiment: Antibacterial activity against Escherichia coli D22 incubated for 20 hrs by microdilution assay; format: functional; conditions: D22, 20 h; procedure, shortened: as §1
[3] = molecular target: UDP-3-O-acyl-N-acetylglucosamine deacetylase (Escherichia coli K-12, UniProt P0A725, C63A); experiment: Inhibition of Escherichia coli LpxC C63A mutant using UDP-3-O-[(R)-3-hydroxymyristoyl]-N-acetylglucosamine substrate after 30 mins by fluorescence-bsed microplate assay
Sequence of UDP-3-O-acyl-N-acetylglucosamine deacetylase (P0A725 whole entry C63A, the tested form may be a part): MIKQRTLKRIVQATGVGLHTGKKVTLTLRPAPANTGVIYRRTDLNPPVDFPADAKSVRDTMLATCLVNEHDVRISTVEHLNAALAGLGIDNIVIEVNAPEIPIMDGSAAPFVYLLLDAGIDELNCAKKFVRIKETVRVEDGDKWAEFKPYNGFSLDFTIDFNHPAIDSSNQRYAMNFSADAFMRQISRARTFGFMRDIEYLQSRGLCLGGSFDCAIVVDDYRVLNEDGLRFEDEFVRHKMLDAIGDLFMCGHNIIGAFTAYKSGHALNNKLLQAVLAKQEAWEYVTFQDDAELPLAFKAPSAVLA

Escherichia coli [4] = experiment: Antibacterial activity against Escherichia coli BL21(DE3) incubated overnight by agar disk diffusion clearance assay; format: functional
Procedure, shortened: (§2)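 Agar disc diffusion. 150 µL of an overnight LB culture (37 °C, 200 rpm) was spread on LB agar. 6 mm filter discs were loaded with 15 µL of 10 mM compound in DMSO, with DMSO and CHIR-090 discs as controls. Plates were incubated overnight at 37 °C and the diameter of the growth-inhibition zone was measured. Values are mean ± SD of three independent experiments.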

Escherichia coli [5] = experiment: Antibacterial activity against Escherichia coli D22 incubated overnight by agar disk diffusion clearance assay; format: functional; procedure, shortened: as §2

SMILES: O=C(CO[C@H](CO)c1ccc(C#Cc2ccc(CN3CCOCC3)cc2)cc1)NO
MIC (Escherichia coli [1]): 64 µM (≈ 26.3 µg/mL)
MIC (Escherichia coli [2]): 0.5 µM (≈ 0.205 µg/mL)
IC50 [3]: 690 nM
Ki [3]: 95 nM

SMILES: O=C(COCc1ccc(C#Cc2ccc(CN3CCOCC3)cc2)cc1)NO
MIC (Escherichia coli [1]): 64 µM (≈ 24.3 µg/mL)
MIC (Escherichia coli [2]): 1 µM (≈ 0.38 µg/mL)
IC50 [3]: 10500 nM
Ki [3]: 1450 nM

SMILES: O=C(NO)[C@@H](CO)OCc1ccc(C#Cc2ccccc2)cc1
diameter of the inhibition zone (DIZ) (Escherichia coli [4]): 10.3 mm
diameter of the inhibition zone (DIZ) (Escherichia coli [5]): 17 mm
MIC (Escherichia coli [1]): 256 µM (≈ 79.7 µg/mL)
MIC (Escherichia coli [2]): 8 µM (≈ 2.49 µg/mL)
IC50 [3]: 1870 nM
Ki [3]: 260 nM

SMILES: O=C(CO[C@@H](CO)c1ccc(C#Cc2ccccc2)cc1)NO
MIC (Escherichia coli [1]): 256 µM (≈ 79.7 µg/mL)
MIC (Escherichia coli [2]): 32 µM (≈ 9.96 µg/mL)
IC50 [3]: 31600 nM
Ki [3]: 4400 nM

SMILES: O=C(NO)[C@H](CO)O[C@H](CO)c1ccc(C#Cc2ccc(CN3CCOCC3)cc2)cc1
MIC (Escherichia coli [1]): > 256 µM
MIC (Escherichia coli [2]): 4 µM (≈ 1.76 µg/mL)
IC50 [3]: 2600 nM
Ki [3]: 360 nM

SMILES: O=C(CO[C@@H](CO)c1ccc(C#Cc2ccc(CN3CCOCC3)cc2)cc1)NO
MIC (Escherichia coli [1]): > 256 µM
MIC (Escherichia coli [2]): 4 µM (≈ 1.64 µg/mL)
IC50 [3]: 198000 nM
Ki [3]: 27300 nM

SMILES: O=C(CO[C@H](CO)c1ccc(C#Cc2ccccc2)cc1)NO
MIC (Escherichia coli [1]): 256 µM (≈ 79.7 µg/mL)
MIC (Escherichia coli [2]): 4 µM (≈ 1.25 µg/mL)
IC50 [3]: 480 nM
Ki [3]: 66 nM

MIC (Escherichia coli [1]): 1 µM (≈ 0.437 µg/mL)
MIC (Escherichia coli [2]): 0.032 µM (≈ 0.014 µg/mL)
SMILES: C[C@@H](O)[C@H](NC(=O)c1ccc(C#Cc2ccc(CN3CCOCC3)cc2)cc1)C(=O)NO

SMILES: O=C(NO)[C@@H](CO)OCc1ccc(C#Cc2ccc(CN3CCOCC3)cc2)cc1
diameter of the inhibition zone (DIZ) (Escherichia coli [4]): 12.3 mm
diameter of the inhibition zone (DIZ) (Escherichia coli [5]): 22 mm
MIC (Escherichia coli [1]): 128 µM (≈ 52.5 µg/mL)
MIC (Escherichia coli [2]): 4 µM (≈ 1.64 µg/mL)
IC50 [3]: 1660 nM
Ki [3]: 230 nM

SMILES: O=C(NO)[C@H](CO)OCc1ccc(C#Cc2ccc(CN3CCOCC3)cc2)cc1
diameter of the inhibition zone (DIZ) (Escherichia coli [4]): 15.7 mm
diameter of the inhibition zone (DIZ) (Escherichia coli [5]): 25.8 mm
MIC (Escherichia coli [1]): 64 µM (≈ 26.3 µg/mL)
MIC (Escherichia coli [2]): 2 µM (≈ 0.821 µg/mL)
IC50 [3]: 2820 nM
Ki [3]: 390 nM

SMILES: O=C(NO)[C@H](CO)OCc1ccc(C#Cc2ccccc2)cc1
diameter of the inhibition zone (DIZ) (Escherichia coli [4]): 11.7 mm
diameter of the inhibition zone (DIZ) (Escherichia coli [5]): 20.7 mm
MIC (Escherichia coli [1]): 128 µM (≈ 39.9 µg/mL)
MIC (Escherichia coli [2]): 4 µM (≈ 1.25 µg/mL)
IC50 [3]: 1960 nM
Ki [3]: 270 nM

SMILES: O=C(COCc1ccc(C#Cc2ccccc2)cc1)NO
MIC (Escherichia coli [1]): 128 µM (≈ 36 µg/mL)
MIC (Escherichia coli [2]): 4 µM (≈ 1.13 µg/mL)
IC50 [3]: > 200000 nM
